# The source made the active and inactive calls. The calls are words filed in the database; no cut-off is given here.
# Columns and labels:
# [1] = tested on: Mus musculus; test: Toxicity in DSS-induced colitis BALB/c mouse model assessed as overt reactions at 30 mg/kg, po qd for 7 days relative to vehicle-treated control; assay type: organism-based; design: dose 30 mg/kg, route oral; conditions: in vivo, 168 h
# [2] = tested on: Mus musculus; test: Antiinflammatory activity against DSS-induced colitis BALB/c mouse model assessed as reduction in shortening of colon at 5 mg/kg, po qd for 7 days measured on day 7 relative to vehicle-treated control; assay type: functional; design: scale not given: the % may be the effect or the level left
# Summary of the method: (§1)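 Female SPF BALB/c mice, 6−8 weeks old; colitis induced by 5% DSS in tap drinking water (renewed every second day) for 7 days. Daily oral dosing for 7 days as suspension/solution in 0.5% carboxymethyl cellulose/2% Tween 80. Daily body weight; DAI per mouse each day from weight loss, occult blood and stool consistency; colon length at autopsy. Mean ± SEM, n = 6−7.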
# [3] = tested on: Mus musculus; test: Antiinflammatory activity against DSS-induced colitis BALB/c mouse model assessed as prevention of body weigth loss at 5 mg/kg, po qd for 7 days measured on day 7 relative to vehicle-treated control; assay type: functional; summary of the method: as §1
# [4] = tested on: Mus musculus; test: Antiinflammatory activity against DSS-induced colitis BALB/c mouse model assessed as reduction in histological colon damage score at 5 mg/kg, po qd for 7 days measured on day 7 relative to vehicle-treated control; assay type: functional; design: scale not given: the % may be the effect or the level left
# Summary of the method: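 After 7 days of 5% DSS with daily oral dosing, about 1 cm distal colon was fixed in 10% formaldehyde-saline, paraffin-embedded, cut into 5 μm serial sections and H&E-stained. Scoring covered cell infiltration (0−3) and extent of injury (0−3), done blinded by two independent observers.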
# [5] = tested on: Mus musculus; test: Antiinflammatory activity against DSS-induced colitis BALB/c mouse model assessed as reduction in TNFalpha level at 5 mg/kg, po qd for 7 days measured on day 7 relative to vehicle-treated control; assay type: functional, organism-based; design: dose 5 mg/kg
# Summary of the method: (§2)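 DSS colitis in female BALB/c mice (5% DSS in drinking water, 7 days, daily oral dosing). At autopsy, colon remaining after histology sampling snap-frozen, stored at −20 °C, thawed, contents removed, chopped and homogenized; supernatant protein determined. IL1b, IL6 and TNFα in colon supernatant by sandwich ELISA, expressed as ng/mg. Mean ± SEM, n = 6−7.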
# [6] = tested on: Mus musculus; test: Antiinflammatory activity against DSS-induced colitis BALB/c mouse model assessed as reduction in IL6 level at 5 mg/kg, po qd for 7 days measured on day 7 relative to vehicle-treated control; assay type: functional, organism-based; design: dose 5 mg/kg; summary of the method: as §2
# [7] = tested on: Mus musculus; test: Antiinflammatory activity against DSS-induced colitis BALB/c mouse model assessed as reduction in IL1b level at 5 mg/kg, po qd for 7 days measured on day 7 relative to vehicle-treated control; assay type: functional, organism-based; design: dose 5 mg/kg; summary of the method: as §2
# [8] = tested on: Mus musculus; test: Antiinflammatory activity against DSS-induced colitis BALB/c mouse model assessed as decrease in myeloperoxidative activity at 5 mg/kg, po qd for 7 days measured on day 7 relative to vehicle-treated control; assay type: functional; design: scale not given: the % may be the effect or the level left
# Summary of the method: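 In the 7-day 5% DSS BALB/c colitis model with daily oral dosing, colon MPO was measured in homogenized snap-frozen colon supernatant (protein determined) by a standard method.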
# [9] = tested on: Mus musculus; test: Antiinflammatory activity against DSS-induced colitis BALB/c mouse model assessed as decrease in disease activity index at 5 mg/kg, po qd for 7 days measured on day 7 relative to vehicle-treated control; assay type: functional; design: scale not given: the % may be the effect or the level left; summary of the method: as §1
# [10] = tested on: Mus musculus; test: Antiinflammatory activity against DSS-induced colitis BALB/c mouse model assessed as increase in colon lenght at 30 mg/kg, po qd for 7 days relative to vehicle-treated control; assay type: functional, organism-based; design: dose 30 mg/kg; summary of the method: as §1
# [11] = tested on: Mus musculus; test: Antiinflammatory activity against DSS-induced colitis BALB/c mouse model assessed as decrease in disease activity index at 30 mg/kg, po qd for 7 days relative to vehicle-treated control; assay type: functional, organism-based; design: dose 30 mg/kg; summary of the method: as §1
Compound,Activity [1],Activity [2],Activity [3],Activity [4],Activity [5],Activity [6],Activity [7],Activity [8],Activity [9],Activity [10],Activity [11]
O=C(O)c1ccc(C[C@@]2(C3=Cc4ccccc4C3)Cc3ccccc3[C@H]2O)cc1,Non-toxic,–,–,–,–,–,–,–,–,–,–
C[C@]12C=CC(=O)C=C1CC[C@@H]1[C@@H]2[C@@H](O)C[C@@]2(C)[C@H]1CC[C@]2(O)C(=O)CO [PREDNISOLONE],–,39%,12.6%,26%,Active,Active,Active,54%,50%,–,–
O=C(O)c1ccc(C[C@@]2(C3=Cc4ccccc4C3)Cc3ccccc3[C@@H]2O)cc1,Non-toxic,–,–,–,–,–,–,–,–,Active,inactive

# Source: ChEMBL document CHEMBL2163256, “6-(methylamino)hexane-1,2,3,4,5-pentanol 4-(((1S,2S)-1-hydroxy-2,3-dihydro-1H,1'H-[2,2-biinden]-2-yl)methyl)benzoate (PH46A): a novel small molecule with efficacy in murine models of colitis” (J Med Chem, 2012)
